Measurements taken from ChEMBL document CHEMBL3045504, “Activity of 1,4-benzoquinones against formosan subterranean termites (Coptotermes formosanus)” (2008).

Legend:
Type in all cases: functional
Coptotermes formosanus [1] = assay: Termiticidal activity against Coptotermes formosanus placed on 0.1 % wt/wt compound treated filter paper assessed as termite mortality measured 21 days post compound exposure
Outline: (§1)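 Treated filter paper disks moistened with 100 µL water; 20 C. formosanus workers (third instar or greater) plus 1 soldier per dish from field colonies kept on spruce, ca. 100% RH, 26.6 °C. Daily mortality scored for 3 weeks; cumulative percent mortality from four replicates, each a different colony; water-only controls; ANOVA, protected Fisher LSD (P < 0.05) after arcsine square-root transform.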

Coptotermes formosanus [2] = assay: Termiticidal activity against Coptotermes formosanus placed on 0.5 % wt/wt compound treated filter paper assessed as termite mortality measured 6 days post compound exposure; outline: as §1
Coptotermes formosanus [3] = assay: Antifeedant activity against Coptotermes formosanus placed on 0.01 % wt/wt compound treated filter paper assessed as filter paper consumption measured 21 days post compound exposure
Coptotermes formosanus [4] = assay: Termiticidal activity against Coptotermes formosanus placed on 0.001 % wt/wt compound treated filter paper assessed as termite mortality measured 9 days post compound exposure; outline: as §1
Coptotermes formosanus [5] = assay: Antifeedant activity against Coptotermes formosanus placed on 0.1 % wt/wt compound treated filter paper assessed as filter paper consumption measured 21 days post compound exposure (reference value: 54.4 +/- 20.7 mg)
Coptotermes formosanus [6] = assay: Termiticidal activity against Coptotermes formosanus placed on 0.01 % wt/wt compound treated filter paper assessed as termite mortality measured 21 days post compound exposure; outline: as §1
Coptotermes formosanus [7] = assay: Termiticidal activity against Coptotermes formosanus placed on 1 % wt/wt compound treated filter paper assessed as termite mortality measured 3 days post compound exposure
Coptotermes formosanus [8] = assay: Termiticidal activity against Coptotermes formosanus placed on 0.05 % wt/wt compound treated filter paper assessed as termite mortality measured 13 days post compound exposure; outline: as §1
Coptotermes formosanus [9] = assay: Termiticidal activity against Coptotermes formosanus placed on 0.1 % wt/wt compound treated filter paper assessed as termite mortality measured 9 days post compound exposure; outline: as §1
Coptotermes formosanus [10] = assay: Termiticidal activity against Coptotermes formosanus placed on 0.5 % wt/wt compound treated filter paper assessed as termite mortality measured 21 days post compound exposure; outline: as §1
Coptotermes formosanus [11] = assay: Termiticidal activity against Coptotermes formosanus placed on 0.1 % wt/wt compound treated filter paper assessed as termite mortality measured 11 days post compound exposure; outline: as §1
Coptotermes formosanus [12] = assay: Termiticidal activity against Coptotermes formosanus placed on 0.5 % wt/wt compound treated filter paper assessed as termite mortality measured 9 days post compound exposure; outline: as §1
Coptotermes formosanus [13] = assay: Termiticidal activity against Coptotermes formosanus placed on 0.01 % wt/wt compound treated filter paper assessed as termite mortality measured 6 days post compound exposure; outline: as §1
Coptotermes formosanus [14] = assay: Termiticidal activity against Coptotermes formosanus placed on 1 % wt/wt compound treated filter paper assessed as termite mortality measured 21 days post compound exposure
Coptotermes formosanus [15] = assay: Termiticidal activity against Coptotermes formosanus placed on 0.5 % wt/wt compound treated filter paper assessed as termite mortality measured 17 days post compound exposure; outline: as §1
Coptotermes formosanus [16] = assay: Termiticidal activity against Coptotermes formosanus placed on 0.5 % wt/wt compound treated filter paper assessed as termite mortality measured 13 days post compound exposure; outline: as §1
Coptotermes formosanus [17] = assay: Termiticidal activity against Coptotermes formosanus placed on 0.01 % wt/wt compound treated filter paper assessed as termite mortality measured 17 days post compound exposure; outline: as §1
Coptotermes formosanus [18] = assay: Termiticidal activity against Coptotermes formosanus placed on 0.001 % wt/wt compound treated filter paper assessed as termite mortality measured 11 days post compound exposure; outline: as §1
Coptotermes formosanus [19] = assay: Termiticidal activity against Coptotermes formosanus placed on 0.1 % wt/wt compound treated filter paper assessed as termite mortality measured 13 days post compound exposure; outline: as §1
Coptotermes formosanus [20] = assay: Termiticidal activity against Coptotermes formosanus placed on 0.01 % wt/wt compound treated filter paper assessed as termite mortality measured 9 days post compound exposure; outline: as §1
Coptotermes formosanus [21] = assay: Termiticidal activity against Coptotermes formosanus placed on 0.001 % wt/wt compound treated filter paper assessed as termite mortality measured 13 days post compound exposure; outline: as §1
Coptotermes formosanus [22] = assay: Termiticidal activity against Coptotermes formosanus placed on 0.05 % wt/wt compound treated filter paper assessed as termite mortality measured 17 days post compound exposure; outline: as §1
Coptotermes formosanus [23] = assay: Termiticidal activity against Coptotermes formosanus placed on 0.01 % wt/wt compound treated filter paper assessed as termite mortality measured 11 days post compound exposure; outline: as §1
Coptotermes formosanus [24] = assay: Termiticidal activity against Coptotermes formosanus placed on 0.05 % wt/wt compound treated filter paper assessed as termite mortality measured 9 days post compound exposure; outline: as §1
Coptotermes formosanus [25] = assay: Termiticidal activity against Coptotermes formosanus placed on 0.001 % wt/wt compound treated filter paper assessed as termite mortality measured 17 days post compound exposure; outline: as §1
Coptotermes formosanus [26] = assay: Antifeedant activity against Coptotermes formosanus placed on 0.5 % wt/wt compound treated filter paper assessed as filter paper consumption measured 21 days post compound exposure (reference value: 54.4 +/- 20.7 mg)
Coptotermes formosanus [27] = assay: Termiticidal activity against Coptotermes formosanus placed on 1 % wt/wt compound treated filter paper assessed as termite mortality measured 11 days post compound exposure
Coptotermes formosanus [28] = assay: Termiticidal activity against Coptotermes formosanus placed on 0.001 % wt/wt compound treated filter paper assessed as termite mortality measured 21 days post compound exposure; outline: as §1
Coptotermes formosanus [29] = assay: Termiticidal activity against Coptotermes formosanus placed on 0.01 % wt/wt compound treated filter paper assessed as termite mortality measured 13 days post compound exposure; outline: as §1
Coptotermes formosanus [30] = assay: Antifeedant activity against Coptotermes formosanus placed on 0.05 % wt/wt compound treated filter paper assessed as filter paper consumption measured 21 days post compound exposure
Coptotermes formosanus [31] = assay: Termiticidal activity against Coptotermes formosanus placed on 0.1 % wt/wt compound treated filter paper assessed as termite mortality measured 6 days post compound exposure; outline: as §1
Coptotermes formosanus [32] = assay: Termiticidal activity against Coptotermes formosanus placed on 0.05 % wt/wt compound treated filter paper assessed as termite mortality measured 11 days post compound exposure; outline: as §1
Coptotermes formosanus [33] = assay: Termiticidal activity against Coptotermes formosanus placed on 0.001 % wt/wt compound treated filter paper assessed as termite mortality measured 6 days post compound exposure; outline: as §1
Coptotermes formosanus [34] = assay: Antifeedant activity against Coptotermes formosanus placed on 1 % wt/wt compound treated filter paper assessed as filter paper consumption measured 21 days post compound exposure (reference value: 85 +/- 15.1 mg)
Coptotermes formosanus [35] = assay: Termiticidal activity against Coptotermes formosanus placed on 0.5 % wt/wt compound treated filter paper assessed as termite mortality measured 11 days post compound exposure; outline: as §1
Coptotermes formosanus [36] = assay: Termiticidal activity against Coptotermes formosanus placed on 0.1 % wt/wt compound treated filter paper assessed as termite mortality measured 17 days post compound exposure; outline: as §1
Coptotermes formosanus [37] = assay: Termiticidal activity against Coptotermes formosanus placed on 0.05 % wt/wt compound treated filter paper assessed as termite mortality measured 6 days post compound exposure; outline: as §1
Coptotermes formosanus [38] = assay: Termiticidal activity against Coptotermes formosanus placed on 0.05 % wt/wt compound treated filter paper assessed as termite mortality measured 21 days post compound exposure; outline: as §1
Coptotermes formosanus [39] = assay: Antifeedant activity against Coptotermes formosanus placed on 0.001 % wt/wt compound treated filter paper assessed as filter paper consumption measured 21 days post compound exposure
Coptotermes formosanus [40] = assay: Antifeedant activity against Coptotermes formosanus placed on 1 % wt/wt compound treated filter paper assessed as filter paper consumption measured 21 days post compound exposure (reference value: 54.4 +/- 20.7 mg)

SMILES: CC1=CC(=O)C(C(C)C)=CC1=O [THYMOQUINONE]
- mortality (Coptotermes formosanus [1]): 8.3%
- mortality (Coptotermes formosanus [2]): 1.7%
- Activity (Coptotermes formosanus [3]): 75.4 mg
- mortality (Coptotermes formosanus [4]): 1.7%
- Activity (Coptotermes formosanus [5]): 83.5 mg
- mortality (Coptotermes formosanus [6]): 11.7%
- mortality (Coptotermes formosanus [7]): 100%
- mortality (Coptotermes formosanus [8]): 6.7%
- mortality (Coptotermes formosanus [9]): 1.7%
- mortality (Coptotermes formosanus [10]): 18.3%
- mortality (Coptotermes formosanus [11]): 1.7%
- mortality (Coptotermes formosanus [12]): 6.7%
- mortality (Coptotermes formosanus [13]): 0%
- mortality (Coptotermes formosanus [14]): 100%
- mortality (Coptotermes formosanus [15]): 11.7%
- mortality (Coptotermes formosanus [16]): 10%
- mortality (Coptotermes formosanus [17]): 5%
- mortality (Coptotermes formosanus [18]): 1.7%
- mortality (Coptotermes formosanus [19]): 6.7%
- mortality (Coptotermes formosanus [20]): 3.3%
- mortality (Coptotermes formosanus [21]): 1.7%
- mortality (Coptotermes formosanus [22]): 6.7%
- mortality (Coptotermes formosanus [23]): 3.3%
- mortality (Coptotermes formosanus [24]): 0%
- mortality (Coptotermes formosanus [25]): 5%
- Activity (Coptotermes formosanus [26]): 93.1 mg
- mortality (Coptotermes formosanus [27]): 100%
- mortality (Coptotermes formosanus [28]): 5%
- mortality (Coptotermes formosanus [29]): 5%
- Activity (Coptotermes formosanus [30]): 74 mg
- mortality (Coptotermes formosanus [31]): 0%
- mortality (Coptotermes formosanus [32]): 0%
- mortality (Coptotermes formosanus [33]): 0%
- Activity (Coptotermes formosanus [34]): 0 mg
- mortality (Coptotermes formosanus [35]): 6.7%
- mortality (Coptotermes formosanus [36]): 8.3%
- mortality (Coptotermes formosanus [37]): 0%
- mortality (Coptotermes formosanus [38]): 8.3%
- Activity (Coptotermes formosanus [39]): 80.6 mg

SMILES: CC1=CC(=O)C(C)=C(C)C1=O
- Activity (Coptotermes formosanus [40]): 55.4 mg
- mortality (Coptotermes formosanus [7]): 0%
- mortality (Coptotermes formosanus [14]): 36.7%
- mortality (Coptotermes formosanus [27]): 18.3%
